For the test, the system named is Plasmodium yoelii. Nature of the test: Antimalarial activity against Plasmodium yoelii YM infected in BALB/c mouse assessed as mouse survival at 30 mg/kg, sc administered QD for 4 days starting at 96 hrs post infection by Giemsa-staining based microscopic analysis. It is filed as functional. In outline:
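Mice inoculated with 1×106 P. yoelii parasites. Subcutaneous dosing for 4 days starting 96 h post infection, given once daily or twice daily 8 h apart. Parasitemia followed on Giemsa-stained blood smears. Survival recorded at 40 days post infection; groups of n=3. DMSO-only mice served as untreated controls.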

The record followed here is ChEMBL document CHEMBL4007417, “Target Elucidation by Cocrystal Structures of NADH-Ubiquinone Oxidoreductase of Plasmodium falciparum (PfNDH2) with Small Molecule To Eliminate Drug-Resistant Malaria” (J Med Chem, 2017).

As to `Cc1c(-c2ccc(Cc3ccc(SC(F)(F)F)cc3)cc2)[nH]c2cccc(F)c2c1=O`, the survival at 30 mg/kg is 66.7%.
